Measurements: ChEMBL document CHEMBL1154876, “Synthesis and antimicrobial studies on novel sulfonamides containing 4-azidomethyl coumarin” (2010)
Values after ≈ are worked out from the molar mass of the structure shown.

What was measured:
Assay type in all cases: functional
[1] = test system: Enterococcus faecalis; assay: Antibacterial activity against Streptococcus faecalis MTCC 3382 after 18 hrs by broth microdilution method; conditions: MTCC 3382, 18 h
[2] = test system: Klebsiella pneumoniae; assay: Antibacterial activity against Klebsiella pneumoniae MTCC 3384 after 18 hrs by broth microdilution method; conditions: MTCC 3384, 18 h
[3] = test system: Aspergillus fumigatus; assay: Antifungal activity against Aspergillus fumigatus after 48 to 72 hrs by broth microdilution method
Outline: (§1)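 Test compounds were prepared as 10 mg/ml DMSO stocks and serially diluted twofold in Sabouraud's dextrose broth over 500, 250, 125, 62.5, 31.25, 16, 8, 4, 2 and 1, alongside fluconazole as reference. Plates were inoculated with 1–5 × 10⁴ cfu/ml and held at 25 °C for 48–72 h. The MIC was the lowest concentration showing no visible growth.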

[4] = test system: Pseudomonas aeruginosa; assay: Antibacterial activity against Pseudomonas aeruginosa MTCC 1034 after 18 hrs by broth microdilution method; conditions: MTCC 1034, 18 h
[5] = test system: Mucor; assay: Antifungal activity against Mucor fuscus after 48 to 72 hrs by broth micro dilution method; outline: as §1
[6] = test system: Fusarium oxysporum; assay: Antifungal activity against Fusarium oxysporum after 48 to 72 hrs by broth microdilution method; outline: as §1
[7] = test system: Staphylococcus aureus; assay: Antibacterial activity against Staphylococcus aureus MTCC 3160 after 18 hrs by broth microdilution method; conditions: MTCC 3160, 18 h
[8] = test system: Bacillus subtilis; assay: Antibacterial activity against Bacillus subtilis MTCC 297 after 18 hrs by broth microdilution method; conditions: MTCC 297, 18 h
[9] = test system: Escherichia coli; assay: Antibacterial activity against Escherichia coli MTCC 1089 after 18 hrs by broth microdilution method; conditions: MTCC 1089, 18 h
[10] = test system: Aspergillus niger; assay: Antifungal activity against Aspergillus niger after 48 to 72 hrs by broth microdilution method; outline: as §1
[11] = test system: Candida albicans; assay: Antifungal activity against Candida albicans after 48 to 72 hrs by broth microdilution method; outline: as §1
[12] = test system: Penicillium chrysogenum; assay: Antifungal activity against Penicillium chrysogenum after 48 to 72 hrs by broth microdilution method; outline: as §1

## Cc1cc2oc(=O)cc(CN=[N+]=[N-])c2cc1S(=O)(=O)Nc1ccccc1
[1]
  MIC: 31.2 µg/mL (≈ 84.4 µM)
[2]
  MIC: 125 µg/mL (≈ 337 µM)
[3]
  MIC: 8 µg/mL (≈ 21.6 µM)
[4]
  MIC: 125 µg/mL (≈ 337 µM)
[5]
  MIC: 4 µg/mL (≈ 10.8 µM)
[6]
  MIC: 4 µg/mL (≈ 10.8 µM)
[7]
  MIC: 4 µg/mL (≈ 10.8 µM)
[8]
  MIC: 31.2 µg/mL (≈ 84.4 µM)
[9]
  MIC: 125 µg/mL (≈ 337 µM)
[10]
  MIC: 8 µg/mL (≈ 21.6 µM)
[11]
  MIC: 16 µg/mL (≈ 43.2 µM)
[12]
  MIC: 2 µg/mL (≈ 5.4 µM)

## Cc1cccc(NS(=O)(=O)c2cc3c(CN=[N+]=[N-])cc(=O)oc3cc2C)c1
[1]
  MIC: 250 µg/mL (≈ 650 µM)
[2]
  MIC: 4 µg/mL (≈ 10.4 µM)
[3]
  MIC: 8 µg/mL (≈ 20.8 µM)
[4]
  MIC: 2 µg/mL (≈ 5.2 µM)
[5]
  MIC: 62.5 µg/mL (≈ 163 µM)
[6]
  MIC: 125 µg/mL (≈ 325 µM)
[7]
  MIC: 16 µg/mL (≈ 41.6 µM)
[8]
  MIC: 16 µg/mL (≈ 41.6 µM)
[9]
  MIC: > 500 µg/mL
[10]
  MIC: 1 µg/mL (≈ 2.6 µM)
[11]
  MIC: 4 µg/mL (≈ 10.4 µM)
[12]
  MIC: 8 µg/mL (≈ 20.8 µM)

## Cc1ccc(NS(=O)(=O)c2cc3c(CN=[N+]=[N-])cc(=O)oc3cc2C)cc1
[1]
  MIC: 16 µg/mL (≈ 41.6 µM)
[2]
  MIC: 1 µg/mL (≈ 2.6 µM)
[3]
  MIC: 16 µg/mL (≈ 41.6 µM)
[4]
  MIC: 125 µg/mL (≈ 325 µM)
[5]
  MIC: 62.5 µg/mL (≈ 163 µM)
[6]
  MIC: 1 µg/mL (≈ 2.6 µM)
[7]
  MIC: 16 µg/mL (≈ 41.6 µM)
[8]
  MIC: 8 µg/mL (≈ 20.8 µM)
[9]
  MIC: > 500 µg/mL
[10]
  MIC: 4 µg/mL (≈ 10.4 µM)
[11]
  MIC: 1 µg/mL (≈ 2.6 µM)
[12]
  MIC: 16 µg/mL (≈ 41.6 µM)

## Cc1cc2oc(=O)cc(CN=[N+]=[N-])c2cc1S(=O)(=O)Nc1ccccc1Cl
[1]
  MIC: 1 µg/mL (≈ 2.47 µM)
[2]
  MIC: 1 µg/mL (≈ 2.47 µM)
[3]
  MIC: 31.2 µg/mL (≈ 77.2 µM)
[4]
  MIC: 31.2 µg/mL (≈ 77.2 µM)
[5]
  MIC: 16 µg/mL (≈ 39.5 µM)
[6]
  MIC: 4 µg/mL (≈ 9.88 µM)
[7]
  MIC: 1 µg/mL (≈ 2.47 µM)
[8]
  MIC: 125 µg/mL (≈ 309 µM)
[9]
  MIC: > 500 µg/mL
[10]
  MIC: 62.5 µg/mL (≈ 154 µM)
[11]
  MIC: 62.5 µg/mL (≈ 154 µM)
[12]
  MIC: 31.2 µg/mL (≈ 77.2 µM)

## Cc1cc2oc(=O)cc(CN=[N+]=[N-])c2cc1S(=O)(=O)Nc1c(C)cccc1C
[1]
  MIC: > 500 µg/mL
[2]
  MIC: 1 µg/mL (≈ 2.51 µM)
[3]
  MIC: 2 µg/mL (≈ 5.02 µM)
[4]
  MIC: 2 µg/mL (≈ 5.02 µM)
[5]
  MIC: 16 µg/mL (≈ 40.2 µM)
[6]
  MIC: 1 µg/mL (≈ 2.51 µM)
[7]
  MIC: 125 µg/mL (≈ 314 µM)
[8]
  MIC: > 500 µg/mL
[9]
  MIC: > 500 µg/mL
[10]
  MIC: 8 µg/mL (≈ 20.1 µM)
[11]
  MIC: 8 µg/mL (≈ 20.1 µM)
[12]
  MIC: 31.2 µg/mL (≈ 78.4 µM)

## COc1ccccc1NS(=O)(=O)c1cc2c(CN=[N+]=[N-])cc(=O)oc2cc1C
[1]
  MIC: 1 µg/mL (≈ 2.5 µM)
[2]
  MIC: 62.5 µg/mL (≈ 156 µM)
[3]
  MIC: 62.5 µg/mL (≈ 156 µM)
[4]
  MIC: 125 µg/mL (≈ 312 µM)
[5]
  MIC: 31.2 µg/mL (≈ 78 µM)
[6]
  MIC: 1 µg/mL (≈ 2.5 µM)
[7]
  MIC: 31.2 µg/mL (≈ 78 µM)
[8]
  MIC: > 500 µg/mL
[9]
  MIC: 250 µg/mL (≈ 624 µM)
[10]
  MIC: 16 µg/mL (≈ 40 µM)
[11]
  MIC: 31.2 µg/mL (≈ 78 µM)
[12]
  MIC: > 500 µg/mL

## COc1cccc(NS(=O)(=O)c2cc3c(CN=[N+]=[N-])cc(=O)oc3cc2C)c1
[1]
  MIC: 1 µg/mL (≈ 2.5 µM)
[2]
  MIC: 2 µg/mL (≈ 4.99 µM)
[3]
  MIC: 31.2 µg/mL (≈ 78 µM)
[4]
  MIC: 1 µg/mL (≈ 2.5 µM)
[5]
  MIC: 4 µg/mL (≈ 9.99 µM)
[6]
  MIC: 1 µg/mL (≈ 2.5 µM)
[7]
  MIC: 16 µg/mL (≈ 40 µM)
[8]
  MIC: > 500 µg/mL
[9]
  MIC: > 500 µg/mL
[10]
  MIC: 2 µg/mL (≈ 4.99 µM)
[11]
  MIC: 8 µg/mL (≈ 20 µM)
[12]
  MIC: 125 µg/mL (≈ 312 µM)

## Cc1ccc(NS(=O)(=O)c2cc3c(CN=[N+]=[N-])cc(=O)oc3cc2C)cc1C
[1]
  MIC: 8 µg/mL (≈ 20.1 µM)
[2]
  MIC: 125 µg/mL (≈ 314 µM)
[3]
  MIC: 8 µg/mL (≈ 20.1 µM)
[4]
  MIC: 125 µg/mL (≈ 314 µM)
[5]
  MIC: 1 µg/mL (≈ 2.51 µM)
[6]
  MIC: 1 µg/mL (≈ 2.51 µM)
[7]
  MIC: 4 µg/mL (≈ 10 µM)
[8]
  MIC: 31.2 µg/mL (≈ 78.4 µM)
[9]
  MIC: 125 µg/mL (≈ 314 µM)
[10]
  MIC: 4 µg/mL (≈ 10 µM)
[11]
  MIC: 8 µg/mL (≈ 20.1 µM)
[12]
  MIC: 2 µg/mL (≈ 5.02 µM)

## Cc1ccc(NS(=O)(=O)c2cc3c(CN=[N+]=[N-])cc(=O)oc3cc2C)c(C)c1
[1]
  MIC: 62.5 µg/mL (≈ 157 µM)
[2]
  MIC: 62.5 µg/mL (≈ 157 µM)
[3]
  MIC: 16 µg/mL (≈ 40.2 µM)
[4]
  MIC: 4 µg/mL (≈ 10 µM)
[5]
  MIC: 16 µg/mL (≈ 40.2 µM)
[6]
  MIC: 1 µg/mL (≈ 2.51 µM)
[7]
  MIC: 16 µg/mL (≈ 40.2 µM)
[8]
  MIC: 125 µg/mL (≈ 314 µM)
[9]
  MIC: > 500 µg/mL
[10]
  MIC: 4 µg/mL (≈ 10 µM)
[11]
  MIC: 8 µg/mL (≈ 20.1 µM)
[12]
  MIC: 31.2 µg/mL (≈ 78.4 µM)

## COc1ccc(NS(=O)(=O)c2cc3c(CN=[N+]=[N-])cc(=O)oc3cc2C)cc1
[1]
  MIC: 1 µg/mL (≈ 2.5 µM)
[2]
  MIC: 1 µg/mL (≈ 2.5 µM)
[3]
  MIC: 2 µg/mL (≈ 4.99 µM)
[4]
  MIC: 8 µg/mL (≈ 20 µM)
[5]
  MIC: 250 µg/mL (≈ 624 µM)
[6]
  MIC: 1 µg/mL (≈ 2.5 µM)
[7]
  MIC: 4 µg/mL (≈ 9.99 µM)
[8]
  MIC: > 500 µg/mL
[9]
  MIC: 250 µg/mL (≈ 624 µM)
[10]
  MIC: 2 µg/mL (≈ 4.99 µM)
[11]
  MIC: 8 µg/mL (≈ 20 µM)
[12]
  MIC: 250 µg/mL (≈ 624 µM)

## CCOc1ccc(NS(=O)(=O)c2cc3c(CN=[N+]=[N-])cc(=O)oc3cc2C)cc1
[1]
  MIC: 1 µg/mL (≈ 2.41 µM)
[2]
  MIC: 16 µg/mL (≈ 38.6 µM)
[3]
  MIC: > 500 µg/mL
[4]
  MIC: 62.5 µg/mL (≈ 151 µM)
[5]
  MIC: 62.5 µg/mL (≈ 151 µM)
[6]
  MIC: 1 µg/mL (≈ 2.41 µM)
[7]
  MIC: 2 µg/mL (≈ 4.83 µM)
[8]
  MIC: > 500 µg/mL
[9]
  MIC: 62.5 µg/mL (≈ 151 µM)
[10]
  MIC: 250 µg/mL (≈ 603 µM)
[11]
  MIC: 16 µg/mL (≈ 38.6 µM)
[12]
  MIC: > 500 µg/mL

## O=C(O)c1cn(C2CC2)c2cc(N3CCNCC3)c(F)cc2c1=O [CIPROFLOXACIN]
[1]
  MIC: 1 µg/mL (≈ 3.02 µM)
[2]
  MIC: 1 µg/mL (≈ 3.02 µM)
[4]
  MIC: 1 µg/mL (≈ 3.02 µM)
[7]
  MIC: 1 µg/mL (≈ 3.02 µM)
[8]
  MIC: 1 µg/mL (≈ 3.02 µM)

## OC(Cn1cncn1)(Cn1cncn1)c1ccc(F)cc1F [FLUCONAZOLE]
[3]
  MIC: 8 µg/mL (≈ 26.1 µM)
[5]
  MIC: 8 µg/mL (≈ 26.1 µM)
[6]
  MIC: 8 µg/mL (≈ 26.1 µM)
[10]
  MIC: 8 µg/mL (≈ 26.1 µM)
[11]
  MIC: 8 µg/mL (≈ 26.1 µM)
[12]
  MIC: 8 µg/mL (≈ 26.1 µM)
